Measurements from ChEMBL document CHEMBL1667766, “Synthesis of elastin based peptides conjugated to benzisoxazole as a new class of potent antimicrobials--A novel approach to enhance biocompatibility” (2011).
Values after ≈ are worked out from the molar mass of the structure shown. *1 amine or outer side, *2 acyl side, *3 side chain or, on linkers, in order; H or OH if unused. Where a SMILES comes first, the peptide text is derived from it. [ ]: non-standard residue; d: D form. The star is where a group is joined. X2 = CC(C)[C@H](N[*:1])C(=O)NC(=O)[*:2]; X1 = Fc1ccc2c(C3CCN(*)CC3)noc2c1; Boc = CC(C)(C)OC(=O)*; OcHex = C1CCC(O*)CC1

How the values were obtained:
Type in all cases: functional
[1] = system: Escherichia coli; assay: Antimicrobial activity against Escherichia coli after 24 hrs by agar well diffusion method
Procedure, shortened: (§1)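 Bacteria grown in nutrient broth at 37 °C for 24 h, subcultured in 25 mL broth at room temperature, then spread on nutrient agar. Wells (6 mm cork borer) filled with 0.1 mL test solution in DMSO, prepared from a 1 mg/mL stock. Amoxicillin as reference, DMSO as negative control. Plates kept 24 h at 37 °C; inhibition zone measured in mm.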

[2] = system: Xanthomonas oryzae; assay: Antimicrobial activity against Xanthomonas oryzae after 24 hrs by agar well diffusion method
[3] = system: Klebsiella pneumoniae; assay: Antimicrobial activity against Klebsiella pneumoniae after 24 hrs by agar well diffusion method; procedure, shortened: as §1
[4] = system: Staphylococcus; assay: Antimicrobial activity against coagulase positive Staphylococcus after 24 hrs by agar well diffusion method; procedure, shortened: as §1
[5] = system: Aspergillus niger; assay: Antifungal activity against Aspergillus niger after 24 hrs by agar well diffusion method
Procedure, shortened: (§2)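 Fungi subcultured in 25 mL nutrient broth for one day to give inoculum, then spread on solidified Sabouraud agar. Wells punched with a 6 mm cork borer and filled with 0.1 mL test solution in DMSO, prepared from a 1 mg/mL stock. Bavistin as reference, DMSO as negative control. Read-out is inhibition zone diameter (mm).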

[6] = system: Aspergillus flavus; assay: Antifungal activity against Aspergillus flavus after 24 hrs by agar well diffusion method; procedure, shortened: as §2
[7] = system: Fusarium oxysporum; assay: Antifungal activity against Fusarium oxysporum after 24 hrs by agar well diffusion method; procedure, shortened: as §2
[8] = system: Escherichia coli; assay: Antimicrobial activity against Escherichia coli after 72 hrs by microdilution method
[9] = system: Xanthomonas oryzae; assay: Antimicrobial activity against Xanthomonas oryzae after 72 hrs by microdilution method
[10] = system: Klebsiella pneumoniae; assay: Antimicrobial activity against Klebsiella pneumoniae after 72 hrs by microdilution method
[11] = system: Staphylococcus; assay: Antimicrobial activity against coagulase positive Staphylococcus after 72 hrs by microdilution method
[12] = system: Aspergillus niger; assay: Antifungal activity against Aspergillus niger after 72 hrs by microdilution method
[13] = system: Aspergillus flavus; assay: Antifungal activity against Aspergillus flavus after 72 hrs by microdilution method
[14] = system: Fusarium oxysporum; assay: Antifungal activity against Fusarium oxysporum after 72 hrs by microdilution method

Structure (SMILES)	inhibition zone (IZ) [1] [mm]	inhibition zone (IZ) [2] [mm]	inhibition zone (IZ) [3] [mm]	inhibition zone (IZ) [4] [mm]	inhibition zone (IZ) [5] [mm]	inhibition zone (IZ) [6] [mm]	inhibition zone (IZ) [7] [mm]	MIC [8] [µg/mL]	MIC [9] [µg/mL]	MIC [10] [µg/mL]	MIC [11] [µg/mL]	MIC [12] [µg/mL]	MIC [13] [µg/mL]	MIC [14] [µg/mL]
NCC(=O)N[C@@H](Cc1ccccc1)C(=O)NCC(=O)N[C@@H](Cc1ccccc1)C(=O)N1CCC[C@H]1C(=O)N1CCC(c2noc3cc(F)ccc23)CC1.O=C(O)C(F)(F)F (H-GFGFP-X1)	25	20	18	18	29	21	23	8	9	6	8	6	8	8
CC(C)(C)OC(=O)NCC(=O)NCC(=O)N[C@@H](Cc1ccccc1)C(=O)N1CCC[C@H]1C(=O)O (Boc-GGFP-OH)	–	–	–	–	–	–	–	> 50	> 50	> 50	> 50	> 50	> 50	> 50
COC(=O)Nc1nc2ccccc2[nH]1 [CARBENDAZIM]	–	–	–	–	12	7	10	–	–	–	–	22 (≈ 115 µM)	26 (≈ 136 µM)	25 (≈ 131 µM)
N[C@@H](Cc1ccc(O)cc1)C(=O)N1CCC(c2noc3cc(F)ccc23)CC1.O=C(O)C(F)(F)F	7	5	4	4	10	3	6	40	29	34	39	34	43	41
N[C@@H](Cc1c[nH]c2ccccc12)C(=O)N1CCC(c2noc3cc(F)ccc23)CC1.O=C(O)C(F)(F)F	8	6	5	4	11	4	7	38	26	31	36	32	41	39
CC(C)[C@H](NC(=O)CN)C(=O)NCC(=O)N[C@H](C(=O)N1CCC[C@H]1C(=O)N1CCC(c2noc3cc(F)ccc23)CC1)C(C)C.O=C(O)C(F)(F)F (H-GVGVP-X1)	23	17	17	15	27	17	21	11	10	8	10	8	9	10
CC(C)[C@H](NC(=O)CNC(=O)[C@@H]1CCCN1C(=O)[C@H](Cc1ccccc1)NC(=O)CNC(=O)[C@H](Cc1ccccc1)NC(=O)CNC(=O)[C@@H]1CCCN1C(=O)[C@H](Cc1ccccc1)NC(=O)CNC(=O)[C@@H](NC(=O)CNC(=O)[C@@H]1CCCN1C(=O)[C@@H](NC(=O)NC(=O)[C@@H](NC(=O)CNC(=O)[C@@H]1CCCN1C(=O)[C@H](Cc1ccccc1)NC(=O)CNC(=O)[C@H](CCC(=O)O)NC(=O)CN)C(C)C)C(C)C)C(C)C)C(=O)NCC(=O)N[C@H](C(=O)N1CCC[C@H]1C(=O)NCC(=O)N[C@H](C(=O)NCC(=O)N[C@@H](Cc1ccccc1)C(=O)N1CCC[C@H]1C(=O)N1CCC(c2noc3cc(F)ccc23)CC1)C(C)C)C(C)C.O=C(O)C(F)(F)F (H-GEGFPG[X2]VPGVGFPGFGFPGVGVPGVGFP-X1)	12	14	11	16	34	28	28	12	10	10	13	4	4	5
CC(C)[C@H](NC(=O)CNC(=O)[C@@H]1CCCN1C(=O)[C@H](Cc1ccccc1)NC(=O)CNC(=O)[C@H](CCC(=O)OC1CCCCC1)NC(=O)CNC(=O)OC(C)(C)C)C(=O)NCC(=O)N[C@H](C(=O)N1CCC[C@H]1C(=O)NCC(=O)N[C@H](C(=O)NCC(=O)N[C@H](C(=O)N1CCC[C@H]1C(=O)NCC(=O)N[C@H](C(=O)NCC(=O)N[C@H](C(=O)N1CCC[C@H]1C(=O)NCC(=O)N[C@@H](Cc1ccccc1)C(=O)NCC(=O)N[C@@H](Cc1ccccc1)C(=O)N1CCC[C@H]1C(=O)NCC(=O)N[C@@H](Cc1ccccc1)C(=O)NCC(=O)N[C@@H](Cc1ccccc1)C(=O)N1CCC[C@H]1C(=O)O)C(C)C)C(C)C)C(C)C)C(C)C)C(C)C (Boc-GE(OcHex)GFPGVGVPGVGVPGVGVPGFGFPGFGFP-OH)	–	–	–	–	–	–	–	> 50	> 50	> 50	> 50	> 50	> 50	> 50
